Compound activity from PubChem BioAssay.
T cruzi growth: blocks T. cruzi growth in NIH3T3 culture | 77,000 tested, 5.9% active | T. cruzi beta-gal in NIH3T3, GalScreen luminescence, 90 h | inhibition, % at 8.34 µM;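 active means mean inhibition above about 93%, with at least 55% of replicates each passing it, limit read from the data, passing the limit was not always enough; inconclusive means only one of those two conditions holds; inactive means neither condition holds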
Pf Dd2 inh: P. falciparum Dd2 growth inhibition; SYBR Green, 72 h; hits give low values; activity change, % at 10 µM; 94,000 tested, 2.3% active; in the data active means activity change below about -80%; inconclusive means no clear call, values can overlap the other calls
KDM4C inh: inhibitors of human demethylase GASC-1 KDM4C; inhibition, % at 12.5 µM; GST-KDM4C 2-372, H3K9me3 peptide, LANCE TR-FRET; Q9H3R0; 96,000 tested, 0.15% active;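 active means mean replicate inhibition above about 25%, with at least 55% of replicates also reaching it, limit read from the data, passing the limit was not always enough; inconclusive means only one of those two conditions met; inactive means neither condition met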
Target sequence (Q9H3R0 2-372 limits assumed): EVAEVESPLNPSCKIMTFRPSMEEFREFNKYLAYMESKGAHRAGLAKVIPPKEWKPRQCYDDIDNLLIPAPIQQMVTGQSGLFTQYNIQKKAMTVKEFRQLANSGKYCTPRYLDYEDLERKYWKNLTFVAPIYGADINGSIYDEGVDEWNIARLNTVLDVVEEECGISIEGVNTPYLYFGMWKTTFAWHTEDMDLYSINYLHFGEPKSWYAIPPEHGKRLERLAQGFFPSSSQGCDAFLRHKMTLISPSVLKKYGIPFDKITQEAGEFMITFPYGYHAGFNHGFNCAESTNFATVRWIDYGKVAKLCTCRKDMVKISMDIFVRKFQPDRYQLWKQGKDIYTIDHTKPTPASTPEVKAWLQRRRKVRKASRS
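reagent = H3K9me3 peptide substrate, Fe(II), 2-oxoglutarate | system = GST-tagged GASC-1 (JMJD2C) catalytic fragment, aa 2-372 | amount = enzyme final amount 10 nM | read-out = Fall in 671/618 emission ratio as inhibition | medium = HEPES buffer, pH 7.5, plus ascorbate | schedule = 30 min reaction, 60 min detection, RT | measured by = LANCE TR-FRET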
IDH1 mut inh: IDH1 R132H (human) inhibition; inhibition, % at 10 µM; AID 624101; IDH1 R132H reductase, diaphorase/resazurin fluorescence, 60 min; 70,000 tested, 0.18% active; in the data active means inhibition above about 34%; inconclusive means no clear call, values can overlap the other calls; inactive means below about 11%;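 further: 0% = DMSO and 100% = no enzyme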
Numbers without * were called inactive; ? = inconclusive; . = no result shown; ! = not active in a repeat. Compounds with a hit are over-represented: about 5.9% of the library has one in this group of screens.

SMILES	T cruzi growth	Pf Dd2 inh	KDM4C inh	IDH1 mut inh
C[C@@H]1C[C@H]2OC[C@@]3(C)CCC[C@](C)(C23)[C@@]1(O)CCc1ccoc1 (some centres not stated)	.	.	.	0
C[C@@H]1CN([C@H](C)CO)C(=O)c2cccc(NC(=O)CCCCCC(=O)Nc3ccccc3N)c2O[C@@H]1CN(C)Cc1ccc(C(F)(F)F)cc1	.	-92*	-1	0
CC(C)NC(=O)Nc1ccc2c(c1)CC(=O)N([C@@H](C)CO)C[C@@H](C)[C@H](CN(C)Cc1ccncc1)O2	.	3	1	43*
CO[C@H]1CN(C)C(=O)c2ccc(NS(=O)(=O)CC(F)(F)F)cc2OC[C@@H](C)N(Cc2nccs2)C[C@H]1C	26	-88*	0	0
CCCNC(=O)N1[C@H](C#N)[C@H](c2ccc(C#Cc3cccc(F)c3)cc2)[C@H]1CO	94	-85*	-1	.
Cc1ccc(S(=O)(=O)N(C)C[C@H]2OCCCC[C@@H](C)Oc3ccc(NC(=O)Nc4ccc(C(F)(F)F)cc4)cc3C(=O)N([C@@H](C)CO)C[C@@H]2C)cc1	.	-79	0	.
COc1cccc(C#Cc2cnc3c(c2)C(=O)N([C@@H](C)CO)C[C@H](C)[C@@H](CN(C)C(=O)C2CCOCC2)O3)c1	.	-83*	-2	-11
C[C@H](CO)N1C[C@H](C)[C@@H](CN(C)S(=O)(=O)c2ccccc2)OCCCC[C@H](C)Oc2ccc(NC(=O)C3CCCCC3)cc2C1=O	55	-53	0	.
COc1ccc(NC(=O)N2CC(=O)N3[C@H](C2)[C@H](c2ccc(C#CCC4CCCC4)cc2)[C@@H]3CO)cc1	.	-33	-1	.
C[C@@H]1CN([C@H](C)CO)C(=O)c2cccc(NC(=O)c3ccc(-c4nccs4)cc3)c2O[C@@H]1CN(C)Cc1ccc(-c2ccccc2)cc1	36	-65	-4	-3
O=C(c1ccccc1F)N1CC[C@@H]2[C@H]1c1cc(-c3ccc(F)cc3)ccc1N[C@@H]2CO	94	5	-1	.
CCCN(C)C[C@H]1Oc2ncc(C#Cc3ccccc3OC)cc2C(=O)N([C@H](C)CO)C[C@H]1C	.	-87*	-3	0
COc1ccc(CN2CC3(CCN(C(=O)Cc4ccncc4)CC3)c3c([nH]c4cc(OC)ccc34)[C@@H]2CO)cc1	.	-86*	-2	.
O=C(CSc1nc2ccccc2s1)Nc1cc(Cl)cc(Cl)c1	.	.	.	0
C[C@@H]1CCCCO[C@@H](CN(C)C(=O)Nc2cccc3ccccc23)[C@H](C)CN([C@H](C)CO)C(=O)c2cc(NC(=O)Nc3ccccc3)ccc2O1	85	-47	-1	.
C[C@@H](O)C#Cc1ccc([C@H]2[C@@H](CO)N3CCCCN(S(=O)(=O)Cc4ccccc4)C[C@H]23)cc1	45	-16	-1	.
COc1ccc(OC)c(C(C)NC(=O)Nc2ccc([N+](=O)[O-])cc2OC)c1 (configuration not stated)	.	.	.	0
COc1ccc2c3c([nH]c2c1)[C@H](CO)N(Cc1nccs1)CC31CN(Cc2cccnc2)C1	.	-88*	0	.
CN(C)c1ccc2c(c1)[C@@H]1C[C@@H](CC(=O)NCc3ccccn3)O[C@@H](CO)[C@@H]1O2	-11	-35	28*	-10
COc1ccc(NC(=O)Nc2ccc3c(c2)C(=O)N([C@H](C)CO)C[C@@H](C)[C@@H](CN(C)S(=O)(=O)c2ccc(F)cc2)OCCCC[C@@H](C)O3)cc1	96	-81*	-1	0
Cc1c(Cl)cccc1NC(=O)c1ccc(OCC(=O)Nc2ccc(F)cc2)cc1	.	.	.	0
O=C(NCc1c(OC(=O)c2cccc([N+](=O)[O-])c2)ccc2ccccc12)c1ccccc1	.	.	.	0
CO[C@H]1CN(C)C(=O)c2ccc(NS(=O)(=O)CC(F)(F)F)cc2OC[C@H](C)N(C)C[C@@H]1C	.	-87*	-1	.
CO[C@@H]1CN(C)C(=O)c2cc(NC(=O)Nc3ccc(Cl)c(Cl)c3)ccc2OC[C@@H](C)NC[C@@H]1C	-58	-86*	-2	.
C[C@H](CO)N1C[C@H](C)[C@@H](CN(C)Cc2cccc(C(=O)Nc3ccccc3N)c2)OCc2ccccc2-c2c(n(C)c3ccccc23)C1=O	.	-91*	7	.
SMILES	T cruzi growth	Pf Dd2 inh	KDM4C inh	IDH1 mut inh
CCCc1cn(CC[C@@H]2CC[C@@H](NS(=O)(=O)c3ccc(-c4ccccc4)cc3)[C@H](CO)O2)nn1	59	-93*	-2	0
O=C(CSc1nc2ccc([N+](=O)[O-])cc2[nH]1)Nc1cc(C(F)(F)F)cc(C(F)(F)F)c1	.	.	.	0
O=C1C(=O)N(Cc2ccco2)C(c2ccccc2)C1C(=O)c1cccs1 (configuration not stated)	.	.	.	0
COc1ccc(NC(=O)Nc2cccc3c2O[C@H](CN(C)Cc2ccc(C(=O)Nc4ccccc4N)cc2)[C@H](C)CN([C@@H](C)CO)C3=O)cc1	.	-94*	-2	.
C[C@@H]1CCCCO[C@H](CN(C)S(=O)(=O)c2ccccc2)[C@H](C)CN([C@@H](C)CO)C(=O)c2cc(NC(=O)CCCN(C)C)ccc2O1	-25	-7	2	89*
N#C[C@H]1[C@H](c2ccc(C#CCC3CCCC3)cc2)[C@H](CO)N1C(=O)c1ccccn1	104*	-24	5	.
Cc1nnc(SCC(=O)Nc2c(C)n(C)n(-c3ccccc3)c2=O)s1	.	.	.	0
OC[C@@H]1Nc2ccc(-c3cccc(F)c3)cc2[C@@H]2[C@H]1CCN2Cc1ccncc1	.	-92*	5	.
COc1ccc(OC)c(NC(=O)COc2ccc(C(=O)Nc3ccc(C)cc3)cc2)c1	.	.	.	0
C[C@H]1CN([C@@H](C)CO)S(=O)(=O)c2ccc(-c3ccc(F)cc3)cc2O[C@H]1CN(C)CC1CC1	.	-82*	5	-4
C[C@H]1CCCCO[C@H](CN(C)Cc2ccc(C(F)(F)F)cc2)[C@@H](C)CN([C@@H](C)CO)C(=O)c2cc(NC(=O)Nc3ccccc3)ccc2O1	68	-6	-1	-1
C[C@H](CO)N1C[C@H](C)[C@H](CN(C)C(=O)Cc2ccncc2)Oc2cc(C#CC3CCCCC3)ccc2S1(=O)=O	86	-86*	-2	?
Cc1noc(C)c1S(=O)(=O)N(C)C[C@@H]1OCCCC[C@@H](C)Oc2ccc(NC(=O)Nc3ccc(C(F)(F)F)cc3)cc2C(=O)N([C@H](C)CO)C[C@H]1C	96	-92*	0	.
C[C@H](CO)N1C[C@H](C)[C@@H](CN(C)S(=O)(=O)c2ccccc2F)Oc2cc(-c3ccccc3)ccc2S1(=O)=O	69	-64	0	-1
CCCN1C[C@H](C)[C@@H](OC)CN(C)C(=O)c2cc(NC(=O)Nc3cccc(F)c3)ccc2OC[C@H]1C	-13	-82*	3	.
CN(C)CC(=O)N1[C@H](C#N)[C@H](c2ccc(C#CC3CCCCC3)cc2)[C@@H]1CO	93	-33	0	.
O=C(NC(Cc1ccccc1)C(=O)OCc1cnc(-c2ccccc2)o1)c1ccccc1 (configuration not stated)	.	.	.	0
O=C(C[C@H]1CC[C@H]2[C@@H](COC[C@@H](O)CN2Cc2ccc3c(c2)OCO3)O1)Nc1ccccc1	71	-9	1	.
C[C@H](CO)N1C[C@H](C)[C@@H](CN(C)CC2CC2)Oc2ccc(NC(=O)Nc3ccc4c(c3)OCO4)cc2CC1=O	-38	-83*	0	1
